Screening data: PubChem, several laboratories
In the library only some 5.4% were active in any assay of this set; here they are far more common.
Mdm2 MdmX PPI: human Mdm2/MdmX binding inhibition | inhibition, % at 8 µM | AID 485346 | O15151+Q00987 | SaOS-2 split-luciferase Mdm2/MdmX complementation, luminescence | 330,000 tested, 3% active;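 active means inhibition of at least 50% at 8 µM in the primary screen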
Target sequence (O15151 whole entry, looked up): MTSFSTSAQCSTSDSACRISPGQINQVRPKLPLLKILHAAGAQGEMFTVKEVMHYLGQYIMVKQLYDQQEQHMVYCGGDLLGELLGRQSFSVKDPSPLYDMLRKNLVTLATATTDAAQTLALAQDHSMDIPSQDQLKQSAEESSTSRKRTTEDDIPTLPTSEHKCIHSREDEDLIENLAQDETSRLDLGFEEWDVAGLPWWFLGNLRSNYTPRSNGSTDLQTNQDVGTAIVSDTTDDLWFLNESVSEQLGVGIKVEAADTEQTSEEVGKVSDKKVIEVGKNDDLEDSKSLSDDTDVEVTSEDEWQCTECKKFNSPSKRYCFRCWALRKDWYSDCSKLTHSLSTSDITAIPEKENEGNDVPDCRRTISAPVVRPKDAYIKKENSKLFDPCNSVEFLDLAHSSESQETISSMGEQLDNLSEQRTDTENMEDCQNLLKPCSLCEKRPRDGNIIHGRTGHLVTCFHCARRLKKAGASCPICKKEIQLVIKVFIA
Target sequence (Q00987 whole entry, looked up): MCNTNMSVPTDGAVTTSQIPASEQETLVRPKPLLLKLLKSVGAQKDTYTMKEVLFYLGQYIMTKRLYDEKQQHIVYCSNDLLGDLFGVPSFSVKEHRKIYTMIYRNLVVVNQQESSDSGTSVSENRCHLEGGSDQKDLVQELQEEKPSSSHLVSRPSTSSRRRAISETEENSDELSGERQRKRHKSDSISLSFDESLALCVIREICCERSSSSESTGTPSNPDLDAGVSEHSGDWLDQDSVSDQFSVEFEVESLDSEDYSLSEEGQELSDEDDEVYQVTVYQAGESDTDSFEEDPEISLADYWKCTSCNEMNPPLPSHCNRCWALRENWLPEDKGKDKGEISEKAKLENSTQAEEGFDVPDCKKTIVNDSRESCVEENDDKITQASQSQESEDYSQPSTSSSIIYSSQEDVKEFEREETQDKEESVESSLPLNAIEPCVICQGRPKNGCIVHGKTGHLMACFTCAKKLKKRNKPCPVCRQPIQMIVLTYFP
T cruzi repl: T. cruzi replication inhibition | T. cruzi beta-gal in NIH3T3, luminescence, 90 h | inhibition, % (test concentration not listed) | 300,000 tested, 1.4% active | AID 1885;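 active means mean inhibition across valid replicates above about 55%, limit read from the data; inconclusive means mean below that limit but half or more replicates reach it; inactive means mean below it, under half of replicates reach it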;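 further: signal also drops with host cell toxicity which is not excluded here; higher percent means less beta-gal luminescence so fewer parasites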
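assay system = mouse NIH/3T3 fibroblasts infected with β-gal-expressing T. cruzi Tulahuen C4 | input = 5,000 NIH/3T3 host cells per well | buffer or medium = DMEM plus 2% FBS | timing = 3 h host attachment, then at least 90 h co-culture | measured by = GalScreen luminescence, 60 min | evaluation = luminescence reflecting intracellular parasite burden, expressed as percent inhibition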
CSC inhib: blocks cancer stem cells; inhibition, % at 7.5 µM; cancer stem cell-like cells viability, luminescence; 300,000 tested, 1.1% active; in the data active means inhibition above about 75%; inconclusive means no clear call, values can overlap the other calls; tested in HMLE shEcad cells
SKKanGAS inh: blocks kanamycin growth of S. pyogenes SKKanGAS strain; BacTiter-Glo, 6 h; AID 1662; inhibition, % at 7.5 µM; 300,000 tested, 1.3% active;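 active means mean replicate score, as percent of positive control median, at least 50; inconclusive means mean below 50 but one replicate at or above 50; inactive means mean and every replicate below 50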;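 further: strain carries kanamycin resistance gene driven by streptokinase promoter and grows in 40 µg/ml kanamycin; loss of luminescence reflects streptokinase promoter inhibition or plain growth inhibition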
aSyn UTR inh: MLPCN primary screen, SNCA 5' untranslated region; alpha-synuclein 5'UTR reporter, inhibitor activity; inhibition, % (tested at 7.5 µM); 300,000 tested, 0.82% active; in the data active means inhibition above about 60%; inconclusive means no clear call, values can overlap the other calls;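 further: H4 neuroglioblastoma cells stably carrying SNCA 5'UTR luciferase fusion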
Mdm2 MdmX conf: human Mdm2/MdmX binding inhibition, confirmed. shares compounds with Mdm2 MdmX PPI. luminescent assay. inhibition, % at 8 µM. 10,000 tested, 55% active. AID 489028; in the data active means inhibition above about 40%
Full FLuc ctr: full-length luciferase inhibition in Mdm2/MdmX counter-screen. SaOS-2 full-length luciferase counterscreen, luminescence. 6,200 tested, 77% active. inhibition, % at 8 µM. AID 504607. shares compounds with Mdm2 MdmX PPI;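 active means mean inhibition at 8 µM reaching about 37%, which flags the compound as non-specific, limit read from the data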;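 further: p53-null SaOS-2 cells with luciferase driven by a doxycycline-inducible promoter; compound on cells about two nights before reading with doxycycline added after day one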
Each line names hits and unclear results; the compound was inactive in the other large screens (follow-up assays come after a bar, where shown).

Cc1cc(SCC(=O)c2ccc(O)c(O)c2)n2nc(C)c(-c3ccccc3)c2n1	Mdm2 MdmX PPI 52, CSC inhib 119, SKKanGAS inh inconclusive | Mdm2 MdmX conf 57 | Full FLuc ctr 54
COc1ccc(-c2nn(C)c3sc(C(=O)NCc4ccco4)cc23)cc1OC	none
CCOC(=O)c1[nH]ncc1CN1CCCC(C(=O)c2cccc(OC(C)C)c2)C1 (stereo not given)	none
CC(C)CNC(=O)c1oc2ccccc2c1COc1ccccc1	none
Cc1cccc(N2CCN(C(=O)COc3cccc4c3OC(C)(C)C4)CC2)c1C	none
COc1ccc(S(N)(=O)=O)cc1C(=O)N(C)CC(=O)Nc1ccc(N2CCOCC2)cc1	none
COCCCNC(=O)c1ccc(Cn2c(=O)c3ccccc3n(CC(=O)NCCc3ccc(OC)c(OC)c3)c2=O)cc1	none
O=[N+]([O-])c1cc([N+](=O)[O-])c(Oc2cncc(Cl)c2)cc1NC1CCCCCCC1	Mdm2 MdmX PPI 74 | Mdm2 MdmX conf inactive | Full FLuc ctr 83
COc1cc(/C=C/C(=O)OCC(=O)NCCc2ccc(F)cc2)ccc1OC(F)F	none (no result: T cruzi repl, SKKanGAS inh, aSyn UTR inh)
C#CCOCCOCCOCCNc1nc(N2CCN(C(=O)CCCCCCCCCCNC(=O)Cn3cc(C[C@@H](C)O)nn3)CC2)nc(N2CCN(C(=O)CCCCCCCCCCNC(=O)Cn3cc(C[C@@H](C)O)nn3)CC2)n1	none (no result: T cruzi repl, SKKanGAS inh, aSyn UTR inh)
CCC(C)NS(=O)(=O)c1ccc(NC(=O)C(Sc2ccccc2)c2ccccc2)cc1 (stereo not given)	Mdm2 MdmX PPI 56.5, T cruzi repl 57.5, aSyn UTR inh inconclusive | Mdm2 MdmX conf 43.5 | Full FLuc ctr 70.3
CC(/C=C1\SC(=S)N(CCC(=O)Nc2ccc(O)cc2)C1=O)=C\c1ccccc1	Mdm2 MdmX PPI 62.0 | Mdm2 MdmX conf inactive
COc1cccc(/C=N/Nc2ncnc3scc(-c4ccccc4)c23)c1O	Mdm2 MdmX PPI 81.6, CSC inhib 111.0, SKKanGAS inh 82.0, aSyn UTR inh inconclusive | Mdm2 MdmX conf 80.3 | Full FLuc ctr inactive
COc1ccccc1NC(=O)/C=C\c1ccco1	none
CN1CCN(c2nc3ccccc3nc2C(C#N)C(=O)OC2CCCCC2)CC1 (stereo not given)	Mdm2 MdmX PPI 51.1 | Mdm2 MdmX conf inactive | Full FLuc ctr 84.4
C[C@H](CO)N1C[C@H](C)[C@@H](CN(C)S(=O)(=O)c2ccccc2)Oc2ccc(NC(=O)C3CC3)cc2C1=O	none (no result: T cruzi repl, SKKanGAS inh, aSyn UTR inh)
COc1ccc(OC)c2[nH]c(C(=O)N/N=C/c3ccccc3O)cc12	Mdm2 MdmX PPI 81.6, SKKanGAS inh 113.5 | Mdm2 MdmX conf 71.4 | Full FLuc ctr inactive
NS(=O)(=O)c1ccc(NC(=O)COC(=O)c2cc3ccccc3cc2O)cc1	none
COc1cc(NS(=O)(=O)c2ccc(OC)c(C)c2C)c(OC)cc1Cl	Mdm2 MdmX PPI 51 | Mdm2 MdmX conf 55 | Full FLuc ctr 63
Cc1ccc(NS(=O)(=O)c2ccc(C(=O)NNC(=O)c3ccccc3O)cc2)cc1	Mdm2 MdmX PPI 62 | Mdm2 MdmX conf 55 | Full FLuc ctr 52
COc1ccc(-c2cc(C(F)(F)F)c(C#N)c(SCC(=O)Nc3ccc(C)cc3)n2)cc1	none
CCCCN1C(C)=CC(=C2C(=O)c3ccccc3C2=O)C=C1C	none
CCN(C[C@H]1N[C@@](Cc2ccccc2)(C(=O)OC)[C@H]2C(=O)N(Cc3ccccc3)C(=O)[C@@H]12)C(=O)Nc1ccc(C(F)(F)F)cc1	Mdm2 MdmX PPI 85.2 (no result: T cruzi repl, SKKanGAS inh, aSyn UTR inh) | Mdm2 MdmX conf 40.0 | Full FLuc ctr 58.0
Cc1nnnn1/C(=C\c1ccccc1)C(=O)OCC(=O)Nc1cccc(S(=O)(=O)N(C)C)c1	Mdm2 MdmX PPI 72 (no result: T cruzi repl, CSC inhib, SKKanGAS inh, aSyn UTR inh) | Mdm2 MdmX conf inactive | Full FLuc ctr inactive
O=C(Nc1ccc(OC(F)(F)F)cc1)Nc1cccc([N+](=O)[O-])c1	Mdm2 MdmX PPI 94.7 (no result: CSC inhib) | Mdm2 MdmX conf 90.5 | Full FLuc ctr inactive
CCc1ccc(C2=NN(c3ccc(S(N)(=O)=O)cc3)C(c3ccc(F)cc3)C2)cc1 (stereo not given)	Mdm2 MdmX PPI 77, SKKanGAS inh 102 | Mdm2 MdmX conf inactive
COc1cc(/C=C(/C#N)c2nc3ccccc3[nH]2)ccc1OCC(=O)Nc1ccccc1C(C)C	Mdm2 MdmX PPI 100.4, CSC inhib 99.8, aSyn UTR inh 103.5 | Mdm2 MdmX conf 79.2 | Full FLuc ctr 51.7
CCSc1nsc(NC(=O)Nc2cccc(F)c2)n1	Mdm2 MdmX PPI 94, CSC inhib 93, SKKanGAS inh 66 | Mdm2 MdmX conf 88 | Full FLuc ctr inactive
CCN1C=CC(=C2C(=O)c3ccccc3C2=O)C=C1	Mdm2 MdmX PPI 72, aSyn UTR inh 96 | Mdm2 MdmX conf 78 | Full FLuc ctr 37
COc1ccc(CCC(=O)NCC(=O)OCc2ccccc2)cc1	none
Cc1noc(C)c1NC(=O)Nc1ccc2c(c1)C(=O)N([C@H](C)CO)C[C@H](C)[C@@H](CN(C)S(=O)(=O)c1ccccc1)O2	none (no result: T cruzi repl, CSC inhib, SKKanGAS inh, aSyn UTR inh)
CCC(Oc1ccccc1)C(=O)Nc1ccc(S(=O)(=O)Nc2cnc3ccccc3n2)cc1 (stereo not given)	none (no result: CSC inhib)
Cc1cc(C(=O)OCC(=O)Nc2ccccc2Br)c(C)o1	none (no result: T cruzi repl, SKKanGAS inh, aSyn UTR inh)
COc1cc(C(=O)Nc2ccc(C)cc2)c2ccccc2n1	Mdm2 MdmX PPI 64, aSyn UTR inh 82 | Mdm2 MdmX conf 48 | Full FLuc ctr 84
Cc1cc(OCC(=O)N2CCc3ccccc3C2)c(C)cc1Br	none
CCC(=NCCc1c(C)[nH]c2ccccc12)C1=C(O)CC(c2ccccc2)CC1=O (stereo not given)	Mdm2 MdmX PPI 71 | Mdm2 MdmX conf 52 | Full FLuc ctr 50
CC1=NN2C(=N)/C(=C\c3cc(C)n(-c4ccccc4)c3C)C(=O)N=C2S1	none
COc1ccc(/C=N/NC(=O)c2[nH]nc3c2CCc2ccccc2-3)cc1OC	Mdm2 MdmX PPI 56 | Mdm2 MdmX conf 68 | Full FLuc ctr 74
CC1C(=O)N(Cc2ccc([N+](=O)[O-])cc2)c2ccccc2N1C(=O)C1CC1 (stereo not given)	none
CC1(c2ccc(Cl)cc2)NC(=O)N(CN2CCOCC2)C1=O (stereo not given)	none
COc1cc(OC)cc(C(=O)NCCS(=O)(=O)N2CCN(Cc3ccccc3)CC2)c1	none (no result: CSC inhib)
Cn1nnc2cc(C(=O)N3CCC(c4ccccc4)C3)ccc21 (stereo not given)	none (no result: CSC inhib)
O=C(CSc1ncnc2c1cnn2-c1ccccc1)NC1CCS(=O)(=O)C1 (stereo not given)	none (no result: T cruzi repl, CSC inhib, SKKanGAS inh, aSyn UTR inh)
